How the values were obtained:
Mus musculus [1] = experiment: Hypolipidemic activity in Swiss albino mouse assessed as reduction in plasma total cholesterol level at 10 mg/kg, po for 8 days measured on day 9 by spectrophotometry relative to control; type: functional; parameters: scale not given: the % may be the effect or the level left
In short: (§1)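 Dose-response in male Swiss albino mice (21–30 g, chow fed): oral dosing at 10, 30 or 100 mg/kg/day, vehicle Tween-80 in 0.5% CMC. Plasma triglyceride and total cholesterol measured spectrophotometrically with a commercial kit; % fall relative to untreated control.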

Mus musculus [2] = experiment: Hypolipidemic activity in Swiss albino mouse assessed as reduction in plasma total cholesterol level at 100 mg/kg, po for 8 days measured on day 9 by spectrophotometry relative to control; type: functional; parameters: scale not given: the % may be the effect or the level left; in short: as §1
Mus musculus [3] = experiment: Hypolipidemic activity in Swiss albino mouse assessed as reduction in plasma triglyceride level at 100 mg/kg, po for 8 days measured on day 9 by spectrophotometry relative to control; type: functional; parameters: scale not given: the % may be the effect or the level left; in short: as §1
Mus musculus [4] = experiment: Hypolipidemic activity in Swiss albino mouse assessed as reduction in plasma total cholesterol level at 30 mg/kg, po for 8 days measured on day 9 by spectrophotometry relative to control; type: functional; parameters: scale not given: the % may be the effect or the level left; in short: as §1
Mus musculus [5] = experiment: Hypolipidemic activity in Swiss albino mouse assessed as reduction in plasma total cholesterol level at 50 mg/kg, po for 8 days measured on day 9 by spectrophotometry relative to control; type: functional; parameters: scale not given: the % may be the effect or the level left
In short: (§2)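 Male Swiss albino mice, 21–30 g, chow fed, acclimatised 1 week; n = 10/group. Oral gavage 50 mg/kg/day for 8 days, suspended in Tween-80 5 µL/mL in 0.5% CMC (10 mL/kg); vehicle controls. Fasted 12 h; day 9 blood taken 1 h post-dose under mild ether. Plasma (4000 rpm, 10 min) TG/TC by spectrophotometric kit; % fall vs control; mean ± SE, ANOVA with Dunnett's.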

[6] = Prodrug conversion in 0.1 M boric acid buffer solution assessed as benzofibrate formation at pH 9.0 at 40 degC after 4 hrs by HPLC analysis; settings: pH 9, 4 h
Mus musculus [7] = experiment: Hypolipidemic activity in Swiss albino mouse assessed as reduction in plasma triglyceride level at 10 mg/kg, po for 8 days measured on day 9 by spectrophotometry relative to control; type: functional; parameters: scale not given: the % may be the effect or the level left; in short: as §1
[8] = Aqueous stability of the compound in 0.1 M citric acid buffer at pH 3 at 40 degC after 4 hrs by HPLC analysis; type: physicochemical; settings: pH 3, 4 h
In short: (§3)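 10 mg test compound in 10 mL buffer shaken at 400 rpm, 40 °C, 4 h. Buffers: 0.2 M HCl pH 1.0, 0.1 M citric acid pH 3.0, 0.1 M phosphate pH 5.2, 0.2 M phosphate pH 7.4, 0.1 M boric acid pH 9.0. Filtered 0.20 µm; filtrate analysed by HPLC at 254 nm (C-8 column, gradient) for bezafibrate formed / % hydrolysed.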

[9] = Octanol-phosphate buffer partition coefficient, log P of the compound at pH 7.4 by HPLC analysis; type: physicochemical
In short: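 1-Octanol and 0.2 M phosphate buffer pH 7.4, mutually pre-saturated 24 h. Compound shaken between 5 mL of each phase for 60 min at 400 rpm, 25 °C, then centrifuged at 3500 rpm for 5 min. Each phase quantified by HPLC at 254 nm. log P = log of octanol/un-ionized aqueous concentration ratio, mean of triplicate.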

[10] = Prodrug conversion in 0.2 M phosphate buffer solution assessed as benzofibrate formation at pH 7.4 at 40 degC after 4 hrs by HPLC analysis; settings: pH 7.4, 4 h
Mus musculus [11] = experiment: Hypolipidemic activity in Swiss albino mouse assessed as reduction in plasma triglyceride level at 50 mg/kg, po for 8 days measured on day 9 by spectrophotometry relative to control; type: functional; parameters: scale not given: the % may be the effect or the level left; in short: as §2
[12] = Prodrug conversion in 0.1 M phosphate buffer solution assessed as benzofibrate formation at pH 5.2 at 40 degC after 4 hrs by HPLC analysis; type: physicochemical; settings: pH 5.2, 4 h; in short: as §3
Mus musculus [13] = experiment: Hypolipidemic activity in Swiss albino mouse assessed as reduction in plasma triglyceride level at 30 mg/kg, po for 8 days measured on day 9 by spectrophotometry relative to control; type: functional; parameters: scale not given: the % may be the effect or the level left; in short: as §1
[14] = Aqueous stability of the compound in 0.2 M hydrochloric acid buffer solution at pH 1 at 40 degC after 4 hrs by HPLC analysis; type: physicochemical; settings: pH 1, 4 h; in short: as §3

Structure (SMILES)	Activity (Mus musculus [1]) [%]	Activity (Mus musculus [2]) [%]	Activity (Mus musculus [3]) [%]	Activity (Mus musculus [4]) [%]	Activity (Mus musculus [5]) [%]	Drug metabolism [6] [µg/mL]	Activity (Mus musculus [7]) [%]	Stability [8]	logD [9]	Drug metabolism [10] [µg/mL]	Activity (Mus musculus [11]) [%]	Drug metabolism [12] [µg/mL]	Activity (Mus musculus [13]) [%]	Stability [14]
Cc1oc(=O)oc1COC(=O)C(C)(C)Oc1ccc(CCNC(=O)c2ccc(Cl)cc2)cc1	4.9	4	22.3	2	13	2.6	3.51	Stable	3.1	0.5	30.2	0.2	27.1	Stable
CC(=O)OC(C)OC(=O)C(C)(C)Oc1ccc(CCNC(=O)c2ccc(Cl)cc2)cc1 (stereo not drawn)	–	–	–	–	4.3	6.6	–	Stable	4.5	0.9	17.2	0.2	–	Stable
CC(C)(Oc1ccc(CCNC(=O)c2ccc(Cl)cc2)cc1)C(=O)OCCN1CCOCC1	–	–	–	–	3	8.8	–	Stable	5.1	6.2	11.8	6.3	–	Stable
CC(C)(Oc1ccc(CCNC(=O)c2ccc(Cl)cc2)cc1)C(=O)O [BEZAFIBRATE]	–	–	–	–	10.4	–	–	–	1.5	–	11.4	–	–	–
CC(C)(C)C(=O)OCOC(=O)C(C)(C)Oc1ccc(CCNC(=O)c2ccc(Cl)cc2)cc1	–	–	–	–	3.4	0.8	–	Stable	5.1	2.2	18.8	1.7	–	Stable
CC(=O)OCCOC(=O)C(C)(C)Oc1ccc(CCNC(=O)c2ccc(Cl)cc2)cc1	–	–	–	–	2.4	2.5	–	Stable	3.8	1.8	9.6	0.7	–	Stable
CC(C)OC(=O)OC(C)OC(=O)C(C)(C)Oc1ccc(CCNC(=O)c2ccc(Cl)cc2)cc1 (stereo not drawn)	–	–	–	–	-5.6	–	–	–	–	–	3.9	–	–	–
CC(C)OC(=O)OCOC(=O)C(C)(C)Oc1ccc(CCNC(=O)c2ccc(Cl)cc2)cc1	–	–	–	–	3	–	–	–	–	–	3	–	–	–

— ChEMBL document CHEMBL2086278, “Synthesis and biological evaluation of ester prodrugs of Benzafibrate as orally active hypolipidemic agents” (Eur J Med Chem, 2012)
